Laboratory results from ChEMBL document CHEMBL2346548, “Design, synthesis, and structure-activity relationship studies of tryptanthrins as antitubercular agents” (J Nat Prod, 2013).
Converted amounts (≈) assume the structure as drawn.

What was measured:
[1] = Cmax in C57BL/6 mouse at 40 mg/kg, po formulated in 0.5% methylcellulose; assay type: ADME, organism-based; parameters: dose 40 mg/kg, route oral; details: in vivo
Method in brief: (§1)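 Female C57BL/6 mice, single 40 mg/kg oral gavage; three mice per time point; plasma at 30 min to 24 h, LC-MS; noncompartmental parameters reported as means.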

[2] = Half life in C57BL/6 mouse at 40 mg/kg, po formulated in 0.5% methylcellulose; assay type: ADME, organism-based; parameters: dose 40 mg/kg, route oral; details: in vivo; method in brief: as §1
[3] = Tmax in C57BL/6 mouse at 40 mg/kg, po formulated in 0.5% methylcellulose; assay type: ADME, organism-based; parameters: dose 40 mg/kg, route oral; details: in vivo; method in brief: as §1
[4] = AUC (0 to infinity) in C57BL/6 mouse at 40 mg/kg, po formulated in 0.5% methylcellulose; assay type: ADME, organism-based; parameters: dose 40 mg/kg, route oral, time infinity; details: in vivo
[5] = Oral bioavailability in Sprague-Dawley rat at 20 mg/kg; assay type: ADME, organism-based; details: in vivo
[6] = Elimination half life in Sprague-Dawley rat at 5 mg/kg, iv; assay type: ADME, organism-based; parameters: dose 5 mg/kg, route intravenous; details: in vivo, read-out: beta t1/2 (converted)
Method in brief: (§2)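 Male Sprague-Dawley rats (n = 3), single 5 mg/kg iv dose as solution in PEG300/DMSO 50:50; plasma sampled 0.083–24 h, LC-MS bioanalysis; noncompartmental analysis, means.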

[7] = Clearance in Sprague-Dawley rat at 5 mg/kg, iv; assay type: ADME, organism-based; parameters: dose 5 mg/kg, route intravenous; details: in vivo; method in brief: as §2
[8] = Volume of distribution in Sprague-Dawley rat at 5 mg/kg, iv; assay type: ADME, organism-based; parameters: dose 5 mg/kg, route intravenous; details: in vivo; method in brief: as §2
[9] = AUC (0 to infinity) in Sprague-Dawley rat at 5 mg/kg, iv; assay type: ADME, organism-based; parameters: time infinity, dose 5 mg/kg, route intravenous; details: plasma
[10] = Half life in Sprague-Dawley rat at 20 mg/kg, po; assay type: ADME, organism-based; parameters: dose 20 mg/kg, route oral; details: in vivo
[11] = Tmax in Sprague-Dawley rat at 20 mg/kg, po; assay type: ADME, organism-based; parameters: dose 20 mg/kg, route oral; details: in vivo
[12] = Cmax in Sprague-Dawley rat at 20 mg/kg, po; assay type: ADME, organism-based; parameters: dose 20 mg/kg, route oral; details: in vivo
[13] = AUC (0 to infinity) in Sprague-Dawley rat at 20 mg/kg, po; assay type: ADME, organism-based; parameters: time infinity, dose 20 mg/kg, route oral; details: plasma
[14] = Permeability across basolateral to apical side in human Caco2 cells incubated for 1 hr at 37 degC by HPLC-MS/MS method; assay type: ADME, cell-based; details: Caco-2
[15] = Permeability across apical to basolateral side in human Caco2 cells incubated for 1 hr at 37 degC by HPLC-MS/MS method; assay type: ADME, cell-based; details: Caco-2
Method in brief: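 TC7 (Caco-2 subclone) monolayer; 10 μM compound in 1% DMSO in HBSS-MES pH 6.5 on apical donor side, basolateral receiver pH 7.4; shaken 1 h at 37 °C; receiver sampled, HPLC-MS/MS; duplicate means.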

[16] = Protein binding in human plasma at 10 uM incubated for 8 hrs at 37 degC by equilibrium dialysis method; assay type: ADME, cell-free; details: read-out: PPB (converted)
Method in brief: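 Equilibrium dialysis: 10 μM compound in 1% DMSO in human plasma vs 0.05 M phosphate buffer pH 7.5 across 12–14 K cutoff membrane, at least 8 h at 37 °C; HPLC-photodiode detection at 230 nm; duplicate means.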

[17] = Metabolic stability in human liver microsomes assessed as parent compound remaining at 1 uM incubated for 1 hr by HPLC-MS/MS method; assay type: ADME, Microsome; details: read-out: Stability
Method in brief: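 Pooled mixed-gender human liver microsomes (0.3 mg/mL protein), 1 μM compound with NADP-regenerating system in phosphate buffer pH 7.4, 1 h at 37 °C; parent measured at start and end by HPLC-MS/MS; duplicate means.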

[18] = Solubility in simulated gastric fluid at pH 1.5 by HPLC method; assay type: physicochemical
Method in brief: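 Compound at 200 μM final in 2% DMSO in simulated gastric fluid, shaken 24 h at room temperature; HPLC-photodiode array detection at 230 nm; duplicate means.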

[19] = Solubility in simulated intestinal fluid at pH 7.6 by HPLC method; assay type: physicochemical
Method in brief: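 Simulated intestinal fluid medium; each analogue 200 μM final in 2% DMSO, shaken 24 h at room temperature, then HPLC with photodiode array read at 230 nm; duplicate, means given.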

[20] = test system: Vero; assay: Cytotoxicity against african green monkey Vero cells; assay type: cell-based, Chlorocebus sabaeus; details: Chlorocebus sabaeus, Vero; read-out: IC50
[21] = test system: Mycobacterium tuberculosis; assay: Antitubercular activity against non-replicating Mycobacterium tuberculosis H37Rv incubated for 10 days by LORA method; assay type: functional; details: 240 h
Method in brief: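 H37Rv carrying pFCA-luxAB was adapted to low oxygen by gradual self-depletion in a sealed, slowly stirred flask. It was then exposed to compounds for 10 days under anaerobic conditions. Cultures recovered for 28 h in ambient oxygen before n-decanal substrate was added and luminescence read. MIC was the lowest concentration giving a 90% reduction in luminescence versus untreated controls.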

[22] = test system: Mycobacterium tuberculosis; assay: Antitubercular activity against Mycobacterium tuberculosis H37Rv incubated at 37 degC for 14 days in presence of 40% human serum by microplate alamar blue assay; assay type: functional; details: 336 h
Method in brief: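 This is the MABA run in 7H9 broth containing 40% human serum. Compounds were 2-fold serially diluted, and wells were inoculated with H37Rv at 2 × 10⁵ CFU/mL. Incubation was at 37 °C for 14 days, then Alamar Blue was added. MIC was the lowest concentration preventing the blue-to-pink colour change.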

[23] = test system: Mycobacterium tuberculosis; assay: Antitubercular activity against Mycobacterium tuberculosis H37Rv incubated at 37 degC for 7 days by microplate alamar blue assay; assay type: functional; details: Mycobacterium tuberculosis, H37Rv, 168 h
Method in brief: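 Mtb H37Rv was grown in 7H9 broth with glycerol, Casitone, 10% OADC and 0.05% Tween 80 to OD600 0.4. Compounds were 2-fold serially diluted from DMSO stocks in 7H9, and wells were inoculated at 2 × 10⁵ CFU/mL. After 7 days at 37 °C, Alamar Blue was added and read after a further 24 h. MIC was the lowest concentration preventing the blue-to-pink change.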

[24] = Aqueous solubility in PBS buffer at pH 7.4 by HPLC method; assay type: physicochemical; details: PBS buffer, read-out: solubility
Method in brief: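 Compound at 200 μM final in 2% DMSO in PBS pH 7.4, shaken 24 h at room temperature; quantified by HPLC with photodiode array detection at 230 nm; duplicate, mean reported.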

[25] = Efflux ratio in human Caco2 cells incubated for 1 hr at 37 degC by HPLC-MS/MS method; assay type: ADME, cell-based; details: Caco-2
[26] = test system: Mycobacterium tuberculosis; assay: Antitubercular activity against Mycobacterium tuberculosis Erdman ATCC 35801 infected in C57BL/6 mouse assessed as viable bacterial load in spleen at 200 mg/kg twice daily through gavage 5 days per week for 4 weeks starting on 10th day post-infection (reference value: 4.79 +/- 0.21 log10CFU/spleen); assay type: functional
[27] = test system: Mycobacterium tuberculosis; assay: Antitubercular activity against Mycobacterium tuberculosis Erdman ATCC 35801 infected in C57BL/6 mouse assessed as viable bacterial load in spleen at 200 mg/kg/day through gavage 5 days per week for 4 weeks starting on 10th day post-infection (reference value: 4.79 +/- 0.21 log10CFU/spleen); assay type: functional
[28] = test system: Mycobacterium tuberculosis; assay: Antitubercular activity against Mycobacterium tuberculosis Erdman ATCC 35801 infected in C57BL/6 mouse assessed as viable bacterial load in lung at 200 mg/kg twice daily through gavage 5 days per week for 4 weeks starting on 10th day post-infection (reference value: 6.49 +/- 0.10 log10CFU/lung); assay type: functional
[29] = test system: Mycobacterium tuberculosis; assay: Antitubercular activity against Mycobacterium tuberculosis Erdman ATCC 35801 infected in C57BL/6 mouse assessed as viable bacterial load in lung at 200 mg/kg/day through gavage 5 days per week for 4 weeks starting on 10th day post-infection (reference value: 6.49 +/- 0.10 log10CFU/lung); assay type: functional
[30] = test system: Salmonella typhimurium; assay: Toxicity in Salmonella typhimurium TA100 assessed as compound level per well causing cytotoxicity at 0.25 to 240 ug/well in absence of rat liver S9 fraction; assay type: organism-based; details: salmonella enterica subsp. enterica serovar typhimurium
Method in brief: (§3)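 MicroAmes: strains preincubated with or without Aroclor-induced rat liver S9, duplicate wells, six concentrations 0.25–250 μg equivalents/well; DMSO vehicle, 4-nitroquinoline-N-oxide (−S9) and 2-aminoanthracene (+S9) positive controls; revertant colonies counted; cytotoxicity noted as reduced revertants or background lawn; precipitation recorded.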

[31] = test system: Salmonella typhimurium; assay: Toxicity in Salmonella typhimurium TA100 assessed as compound level per well causing cytotoxicity at 0.25 to 240 ug/well in presence of rat liver S9 fraction; assay type: organism-based; details: salmonella enterica subsp. enterica serovar typhimurium; method in brief: as §3
[32] = test system: Salmonella typhimurium; assay: Mutagenicity in Salmonella typhimurium TA100 assessed as mean revertant colonies at 0.25 to 240 ug/well in presence of rat liver S9 fraction; assay type: toxicity, organism-based; details: salmonella enterica subsp. enterica serovar typhimurium; method in brief: as §3
[33] = test system: Salmonella typhimurium; assay: Mutagenicity in Salmonella typhimurium TA100 assessed as mean revertant colonies at 0.25 to 240 ug/well in absence of rat liver S9 fraction; assay type: toxicity, organism-based; details: salmonella enterica subsp. enterica serovar typhimurium; method in brief: as §3
[34] = test system: Salmonella typhimurium; assay: Mutagenicity in Salmonella typhimurium TA98 assessed as mean revertant colonies at 0.25 to 240 ug/well in presence of rat liver S9 fraction; assay type: toxicity, organism-based; details: salmonella enterica subsp. enterica serovar typhimurium; method in brief: as §3
[35] = test system: Salmonella typhimurium; assay: Mutagenicity in Salmonella typhimurium TA98 assessed as mean revertant colonies at 0.25 to 240 ug/well in absence of rat liver S9 fraction; assay type: toxicity, organism-based; details: salmonella enterica subsp. enterica serovar typhimurium; method in brief: as §3
[36] = Cmax in C57BL/6 mouse at 40 mg/kg, po formulated in 30% HP-beta-CD; assay type: ADME, organism-based; parameters: dose 40 mg/kg, route oral; details: in vivo; method in brief: as §1
[37] = Tmax in C57BL/6 mouse at 40 mg/kg, po formulated in 30% HP-beta-CD; assay type: ADME, organism-based; parameters: dose 40 mg/kg, route oral; details: in vivo; method in brief: as §1
[38] = AUC (0 to infinity) in C57BL/6 mouse at 40 mg/kg, po formulated in 30% HP-beta-CD; assay type: ADME, organism-based; parameters: time infinity, dose 40 mg/kg, route oral; details: plasma

O=C1c2ccccc2-n2c1nc1c(c2=O)CCCC1
Cmax [1]: 1930 ng/mL
half-life [2]: 4.99 h
Tmax [3]: 1.5 h
AUC(0-inf) [4]: 5280 ng·h/mL
bioavailability [5]: 30.1%
half-life [6]: 3.98 h
clearance [7]: 5.67 mL/min/kg
Vd [8]: 1.62 L/kg
AUC(0-inf) [9]: 16500 ng·h/mL
half-life [10]: 6.29 h
Tmax [11]: 4.67 h
Cmax [12]: 2030 ng/mL
AUC(0-inf) [13]: 19900 ng·h/mL
Papp B→A at 1 h [14]: 52.4 ×10⁻⁶ cm/s
Papp A→B at 1 h [15]: 85.4 ×10⁻⁶ cm/s
fraction unbound at 8 h, 10 µM [16]: 0.043
remaining at 1 h, 1 µM [17]: 18%
solubility [18]: 53 µM (≈ 13.4 µg/mL)
solubility [19]: 73.4 µM (≈ 18.5 µg/mL)
IC50 [20]: 8.7 µg/mL (≈ 34.5 µM)
MIC90 [21]: 10.5 µg/mL (≈ 41.6 µM)
MIC [22]: 1 µg/mL
MIC [23]: 0.5 µg/mL (≈ 1.98 µM)
solubility [24]: 54.9 µM (≈ 13.8 µg/mL)
efflux ratio at 1 h [25]: > 1
log10cfu [26]: 4.89
log10cfu [27]: 4.88
log10cfu [28]: 6.6
log10cfu [29]: 6.5
Activity [30]: >= 25 ug
Activity [31]: >= 25 ug
Activity [32]: Non-toxic
Activity [33]: Non-toxic
Activity [34]: Non-toxic
Activity [35]: Non-toxic
Cmax [36]: 2260 ng/mL
Tmax [37]: 0.5 h
AUC(0-inf) [38]: 2570 ng·h/mL
